These results are taken from ChEMBL document CHEMBL1123247, “Nucleoside conjugates. 7. Synthesis and antitumor activity of 1-beta-D-arabinofuranosylcytosine conjugates of ether lipids” (J Med Chem, 1986).

The subject of assay [1] is P388. As to the kind of experiment: Antitumor activity against ip implanted P388 leukemia in mice expressed as active dose range (1-5qd treatment schedule) required to produce increase in life span by >25% was determined; Range is 40-80. It counts as functional, Mus musculus. In outline: (§1)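 P388 leukemia: 1 × 10^6 cells were given ip on day 0 to DBA/2J mice, groups of 6 (23-33 g). Treatment was ip from 24 h after inoculation, vehicle 0.9% NaCl with 0.5% Tween-80. Mice were observed daily until death or 45 days. Median survival T/C was calculated from survivors per NCI protocols, and ILS = (T/C − 1) × 100. Active range means doses giving ILS ≥25%; optimal dose means greatest ILS.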

The test system of assay [2] is P388. As to the kind of experiment: Antitumor activity was determined against the ip implanted P388 leukemia in mice by 45-day survivors in mice at 60 mg/kg (1-5qd treatment schedule) dosage. Particulars: route intraperitoneal. The format is functional, Mus musculus. An outline of the steps: (§2)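 DBA/2J mice, 23-33 g, in groups of 6, were inoculated ip with 1×10^6 P388 cells on day 0. Dosing was ip from 24 h on the stated schedules, in 0.9% NaCl with 0.5% Tween-80 (sonicated solution or suspension). Survival was followed daily until death or 45 days. Median T/C was calculated from survivors per NCI protocols, with ILS = (T/C − 1) × 100.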

In assay [3] the test system is P388. As to the kind of experiment: Antitumor activity against ip implanted P388 leukemia in mice expressed as active dose range (1,5,9qd treatment schedule) required to produce increase in life span by >25% was determined; Range is 100-167. The format is functional, Mus musculus. In outline: as §1
In assay [4] the test system is P388. As to the kind of experiment: Antitumor activity was determined against the ip implanted P388 leukemia in mice by percent median survival rate (treated/control) at 133 mg/kg (treatment of 1,5,9qd schedule) dosage; >45.0/11.5. It counts as functional, Mus musculus. Particulars: route intraperitoneal.
In assay [5] the test system is P388. The experiment in a line: Antitumor activity was determined against the ip implanted P388 leukemia in mice by percent median survival rate (treated/control) at 60 mg/kg (1-5qd treatment schedule) dosage; >45.0/11.5. Particulars: route intraperitoneal. It counts as functional, Mus musculus.
Assay [6] relates to P388. As to the kind of experiment: Antitumor activity was determined against the ip implanted P388 leukemia in mice by percent increase in life span at 133 mg/kg (treatment of 1,5,9qd schedule) dosage. The format is functional, Mus musculus. Particulars: route intraperitoneal. In outline:
as §2

Assay [7] relates to P388. As to the kind of experiment: Antitumor activity was determined against the ip implanted P388 leukemia in mice by 45-day survivors in mice at 133 mg/kg (treatment of 1,5,9qd schedule) dosage. The format is functional, Mus musculus. Particulars: route intraperitoneal. In outline:
as §2

In assay [8] the test system is P388. The experiment in a line: Antitumor activity against the ip implanted P388 leukemia in mice expressed as optimal dose (1 qd treatment schedule) required to produce greatest increase in life span was determined. The format is functional, Mus musculus. In outline: as §1
Assay [9] has as its system P388. As to the kind of experiment: Antitumor activity was determined against the ip implanted P388 leukemia in mice by change in […] at 300 mg/kg (1 qd treatment schedule) dosage. The format is functional, Mus musculus. Particulars: route intraperitoneal. In outline:
(§3)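 P388 leukemia, 1×10^6 cells implanted ip on day 0 into DBA/2J mice, groups of 6 (wt 23-33 g). Dosing ip started 24 h post-inoculation, vehicle 0.9% NaCl containing 0.5% Tween-80. Animals were observed daily until death or 45 days. Outputs were weight change, median survival T/C from survivors per NCI protocols, and %ILS = (T/C − 1) × 100.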

For assay [10], the system named is P388. As to the kind of experiment: Antitumor activity against the ip implanted P388 leukemia in mice expressed as optimal dose (1,5,9qd treatment schedule) required to produce greatest increase in life span was determined. The format is functional, Mus musculus. More on the design: unit: mg/kg. An outline of the steps:
as §1

The test system of assay [11] is P388. As to the kind of experiment: Antitumor activity against the ip implanted P388 leukemia in mice expressed as optimal dose (1-5qd treatment schedule) required to produce greatest increase in life span was determined. It counts as functional, Mus musculus. More on the design: unit: mg/kg. In outline: as §1
In assay [12] the test system is P388. The experiment in a line: Antitumor activity was determined against the ip implanted P388 leukemia in mice by range in survival days at 300 mg/kg (1 qd treatment schedule) dosage; Range is 39->45. It counts as functional, Mus musculus. Particulars: route intraperitoneal.
Assay [13] concerns P388. As to the kind of experiment: Antitumor activity was determined against the ip implanted P388 leukemia in mice by percent increase in life span at 300 mg/kg (1 qd treatment schedule) dosage. It counts as functional, Mus musculus. Particulars: route intraperitoneal. An outline of the steps:
as §2

For assay [14], the system named is P388. The experiment in a line: Antitumor activity was determined against the ip implanted P388 leukemia in mice by percent increase in life span at 60 mg/kg (1-5qd treatment schedule) dosage. The format is functional, Mus musculus. Particulars: route intraperitoneal. An outline of the steps:
as §2

In assay [15] the test system is P388. The experiment in a line: Antitumor activity against ip implanted P388 leukemia in mice expressed as active dose range (1 qd treatment schedule) required to produce increase in life span by >25% was determined; Range is 200-400. The format is functional, Mus musculus. An outline of the steps: as §1
The test system of assay [16] is P388. As to the kind of experiment: Antitumor activity was determined against the ip implanted P388 leukemia in mice by change in […] at 133 mg/kg (treatment of 1,5,9qd schedule) dosage. The format is functional, Mus musculus. Particulars: route intraperitoneal. An outline of the steps: as §3
The test system of assay [17] is P388. As to the kind of experiment: Antitumor activity was determined against the ip implanted P388 leukemia in mice by 45-day survivors in mice at 300 mg/kg (1 qd treatment schedule) dosage. The format is functional, Mus musculus. Particulars: route intraperitoneal. An outline of the steps: as §2
The test system of assay [18] is P388. As to the kind of experiment: Antitumor activity was determined against the ip implanted P388 leukemia in mice by percent median survival rate (treated/control) at 300 mg/kg (1 qd treatment schedule) dosage; >45.0/11.0. The format is functional, Mus musculus. Particulars: route intraperitoneal.
Assay [19] relates to P388. The experiment in a line: Antitumor activity was determined against the ip implanted P388 leukemia in mice by change in […] at 60 mg/kg (1-5qd treatment schedule) dosage. The format is functional, Mus musculus. Particulars: route intraperitoneal. An outline of the steps:
as §3

Assay [20] deals with L1210. As to the kind of experiment: Antitumor activity against the ip implanted L1210 leukemia in mice expressed as optimal dose (1-5qd treatment schedule) required to produce greatest increase in life span was determined. The format is functional, Mus musculus. An outline of the steps:
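DBA/2J mice, groups of 6 (23-28 g), were inoculated ip with 1 × 10^6 L1210 cells on day 0. Dosing was ip from 24 h, in 0.9% NaCl with 0.5% Tween-80 (sonicated solution or suspension). Mice were observed daily until death or day 45. Median survival T/C followed NCI protocols, and ILS = (T/C − 1) × 100. Active range means doses giving ILS ≥25%; optimal dose means greatest ILS.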

The subject of assay [21] is L1210. The experiment in a line: Antitumor activity was determined against the ip implanted L1210 leukemia in mice by range in survival days at 32 and 66 mg/kg (treatment of 1-5qd schedule) dosage; Range is 10-12. The format is functional, Mus musculus. Particulars: route intraperitoneal. An outline of the steps:
(§4)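 DBA/2J mice, 23-28 g, in groups of 6, were inoculated ip with 1×10^6 L1210 cells on day 0. Dosing was ip starting 24 h later on the stated daily schedules. Conjugates were given as sonicated solutions and reference prodrugs as suspensions in 0.9% NaCl with 0.5% Tween-80. Mice were observed daily until death or 45 days. Median survival T/C was calculated from survivors per NCI protocols.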

In assay [22] the test system is L1210. The experiment in a line: Antitumor activity was determined against the ip implanted L1210 leukemia in mice by percent increase in life span at 128 and 262 mg/kg (treatment of 1qd schedule) dosage. The format is functional, Mus musculus. Particulars: route intraperitoneal. An outline of the steps:
(§5)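 DBA/2J mice in groups of 6 (wt 23-28 g) were inoculated ip with 1×10^6 L1210 cells on day 0. Dosing was ip from 24 h, in 0.9% NaCl with 0.5% Tween-80 (conjugates sonicated), across a range of doses. Mice were observed daily until death or 45 days. Median T/C was computed from survivors per NCI protocols, and ILS = (T/C − 1)×100.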

Assay [23] deals with L1210. The experiment in a line: Antitumor activity was determined against the ip implanted L1210 leukemia in mice by change in […] at 128 and 262 mg/kg (treatment of 1qd schedule) dosage. It counts as functional, Mus musculus. Particulars: route intraperitoneal. In outline:
(§6)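 DBA/2J mice, 6 per group (wt 23-28 g), inoculated ip with 1×10^6 L1210 cells on day 0. Treatment was given ip in 0.9% NaCl with 0.5% Tween-80, starting 24 h later. Weight change was taken on day 8. Mice were observed daily until death or 45 days. Median survival T/C and %ILS = (T/C − 1) × 100 came from survivors per NCI protocols, and 45-day survivors were counted.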

The test system of assay [24] is L1210. As to the kind of experiment: Antitumor activity was determined against the ip implanted L1210 leukemia in mice by percent median survival rate (treated/control) at 32 and 66 mg/kg (treatment of 1-5qd schedule) dosage; Range is 11.0/8.0. The format is functional, Mus musculus. Particulars: route intraperitoneal. In outline:
as §4

Assay [25] deals with L1210. The experiment in a line: Antitumor activity was determined against the ip implanted L1210 leukemia in mice by percent increase in life span at 32 and 66 mg/kg (treatment of 1-5qd schedule) dosage. The format is functional, Mus musculus. Particulars: route intraperitoneal. An outline of the steps: as §5
For assay [26], the system named is L1210. As to the kind of experiment: Antitumor activity was determined against the ip implanted L1210 leukemia in mice by 45-day survivors in mice at 128 and 262 mg/kg (treatment of 1qd schedule) dosage. It counts as functional, Mus musculus. Particulars: route intraperitoneal. In outline: as §5
The test system of assay [27] is L1210. The experiment in a line: Antitumor activity was determined against the ip implanted L1210 leukemia in mice by 45-day survivors in mice at 32 and 66 mg/kg (treatment of 1-5qd schedule) dosage. The format is functional, Mus musculus. Particulars: route intraperitoneal. In outline: as §5
The test system of assay [28] is L1210. As to the kind of experiment: Antitumor activity was determined against the ip implanted L1210 leukemia in mice by range in survival days at 128 and 262 mg/kg (treatment of 1qd schedule) dosage; Range is 7-8. Particulars: route intraperitoneal. It counts as functional, Mus musculus. An outline of the steps: as §4
Assay [29] concerns L1210. As to the kind of experiment: Antitumor activity was determined against the ip implanted L1210 leukemia in mice by change in […] at 32 and 66 mg/kg (treatment of 1-5qd schedule) dosage. The format is functional, Mus musculus. Particulars: route intraperitoneal. In outline: as §6
The subject of assay [30] is L1210. As to the kind of experiment: Antitumor activity was determined against the ip implanted L1210 leukemia in mice by median survival time at 128 and 262 mg/kg (treatment of 1qd schedule) dosage; 8.0/8.0. Particulars: route intraperitoneal.

Values joined by “and” are separate entries in the source; they are usually repeats but may differ in a detail not shown here. Equal entries are not always repeated.

As to `CCCCCCCCCCCCCCCC(=O)OCC(COP(=O)(O)OP(=O)(O)OC[C@H]1O[C@@H](n2ccc(N)nc2=O)[C@@H](O)[C@@H]1O)OC(=O)CCCCCCCCCCCCCCC` (mixture of isomers), the values for the Active dose range in [1], in assay [3] and in assay [15] were 40 mg/kg/day, 100 mg/kg/day and 200 mg/kg/day, respectively. Further, the Survivors in [2] is recorded as 6; in [7], 6; in assay [17] it was 4. Moreover, the T/C in [4], in assay [5] and in assay [18] was over 45% in each case. The values for the ILS in [6], in assay [13] and in [14] were over 291, over 309 and over 291, respectively. The Optimal dose turned out to be 300 mg/kg/day in assay [8], 133 mg in assay [10] and 60 mg in assay [11]. In addition, the values for the Weight change in assay [9], in [16] and in assay [19] were -1.7 g mouse-1, 0.37 g mouse-1 and -3.27 g mouse-1, respectively. The molecule also returned a Range in [12] of 39.

Consider `CCCCCCCCCCCCCCCCCCOCC(COP(=O)(O)O)OC(=O)CCCCCCCCCCCCCCC.Nc1ccn([C@@H]2O[C@H](COP(=O)(O)O)[C@@H](O)[C@@H]2O)c(=O)n1` (racemic), for which, in assay [20], the Optimal dose is 32 mg and 66 mg. In addition, the Range worked out at 10 in assay [21] and 7 in [28]. The ILS was determined as 0 in assay [22] and 38 in assay [25]. The Weight change in [23] was 3.2 g mouse-1; in assay [29], 3.5 g mouse-1. The median survival time is 11 days in assay [24] and 8 days in [30]. In addition, the Survivors in assay [26] and in assay [27] was 0 in each case.

Broadly, the T/C is the result in the treated group divided by that in the control group, in per cent.
